Assay results from ChEMBL document CHEMBL1153964, “Tricyclic HIV integrase inhibitors V. SAR studies on the benzyl moiety” (Bioorg Med Chem Lett, 2009).

Assays:
[1] = Inhibition of HIV integrase strand transfer activity; parameters: species or system Human immunodeficiency virus
Outline: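 Strand transfer was run with biotinylated donor DNA bound to streptavidin-coated plates and DIG-tagged target DNA. Values are means of at least two experiments.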

[2] = system: Human immunodeficiency virus 1; test: Antiviral activity against HIV1 3B infected in human MT2 cells after 5 days by chemiluminescence in presence of fetal bovine serum; format: functional, organism-based; conditions: Human immunodeficiency virus 1, 3B, MT2, 120 h
Outline: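 HIV-1 IIIB infected MT-2 cells at m.o.i. 0.01 for 3 h, then ~1.5 × 10⁴ cells per well were added to 9 fivefold serial drug dilutions in triplicate in medium with 10% FBS. Plates ran 5 days at 37 °C. CellTiter-Glo was added with 10 min room-temperature lysis, and chemiluminescence was read. Values are means of at least two experiments.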

[3] = system: Human immunodeficiency virus 1; test: Antiviral activity against HIV1 3B infected in human MT2 cells after 5 days by chemiluminescence in presence of human serum albumin; format: functional, organism-based; conditions: Human immunodeficiency virus 1, 3B, MT2, 120 h
Outline: (§1)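 Same MT-2/HIV-1 IIIB 5-day CellTiter-Glo chemiluminescence assay in 10% FBS, with physiological HSA (35 mg/ml) and α1-AGP (1.5 mg/ml) added. Shift fold is EC50 with these serum proteins divided by EC50 in 10% FBS alone.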

[4] = system: Human immunodeficiency virus 1; test: Ratio of EC50 for HIV1 3B in presence of human serum proteins to EC50 for HIV1 3B in presence of fetal bovine serum; format: functional; outline: as §1
[5] = Oral bioavailability in rat; format: ADME, organism-based; conditions: in vivo
Outline: (§2)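 Rats and dogs received compound as free parent in solution (EtOH, PG, PEG400 and citric acid), at pH 3.3 for iv and pH 2.2 for oral dosing. Half-life and total body clearance come from the iv groups. Oral F (%) is from po versus iv AUC. Values are means of three animals per study.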

[6] = Half life in iv dosed rat; format: ADME, organism-based; conditions: in vivo; outline: as §2
[7] = Clearance in iv dosed rat; format: ADME, organism-based; conditions: in vivo; outline: as §2
[8] = Oral bioavailability in dog; format: ADME, organism-based, Canis lupus familiaris; conditions: in vivo; outline: as §2
[9] = Half life in iv dosed dog; format: ADME, organism-based, Canis lupus familiaris; conditions: in vivo; outline: as §2
[10] = Clearance in iv dosed dog; format: ADME, organism-based, Canis lupus familiaris; conditions: in vivo; outline: as §2

CN(c1c2c(c(O)c3ncccc13)C(=O)N(Cc1cccc(Cl)c1F)C2)S(C)(=O)=O
IC50 [1]: 61 nM
EC50 [2]: 6 nM
EC50 [3]: 18 nM
Ratio EC50 [4]: 3

CN(c1c2c(c(O)c3ncccc13)C(=O)N(Cc1ccccc1)C2)S(C)(=O)=O
IC50 [1]: 120 nM
EC50 [2]: 35 nM

CN(c1c2c(c(O)c3ncccc13)C(=O)N(Cc1cc(Cl)c(F)cc1F)C2)S(C)(=O)=O
IC50 [1]: 39 nM
EC50 [2]: 6 nM
EC50 [3]: 17 nM
Ratio EC50 [4]: 2.8
bioavailability [5]: 9%
half-life [6]: 1.38 h
clearance [7]: 4.83 mL/min/kg
bioavailability [8]: 79%
half-life [9]: 16 h
clearance [10]: 0.333 mL/min/kg

CNC(=O)c1cc(F)ccc1CN1Cc2c(c(O)c3ncccc3c2N(C)S(C)(=O)=O)C1=O
IC50 [1]: 74 nM
EC50 [2]: 32 nM
EC50 [3]: 90 nM
Ratio EC50 [4]: 2.8

CC(=O)Nc1cc(F)ccc1CN1Cc2c(c(O)c3ncccc3c2N(C)S(C)(=O)=O)C1=O
IC50 [1]: 5 nM
EC50 [2]: 52 nM

CN(c1c2c(c(O)c3ncccc13)C(=O)N(Cc1ccc(F)c(Cl)c1F)C2)S(C)(=O)=O
IC50 [1]: 135 nM
EC50 [2]: 5 nM
EC50 [3]: 18 nM
Ratio EC50 [4]: 3.6

CN(c1c2c(c(O)c3ncccc13)C(=O)N(Cc1ccc(F)cc1)C2)S(C)(=O)=O
IC50 [1]: 28 nM
EC50 [2]: 1.7 nM
EC50 [3]: 11.4 nM
Ratio EC50 [4]: 6.7
bioavailability [5]: 15%
half-life [6]: 1.1 h
clearance [7]: 4.67 mL/min/kg
bioavailability [8]: 45%
half-life [9]: 7 h
clearance [10]: 6.67 mL/min/kg

CN(c1c2c(c(O)c3ncccc13)C(=O)N(Cc1ccc(F)c(Cl)c1)C2)S(C)(=O)=O
IC50 [1]: 52 nM
EC50 [2]: 3.5 nM
EC50 [3]: 12 nM
Ratio EC50 [4]: 3.4
bioavailability [5]: 7%
half-life [6]: 1.36 h
clearance [7]: 3.83 mL/min/kg
bioavailability [8]: 41%
half-life [9]: 7.13 h
clearance [10]: 2.5 mL/min/kg

Cc1nnc(C(=O)NC(C)(C)c2nc(C(=O)NCc3ccc(F)cc3)c(O)c(=O)n2C)o1 [RALTEGRAVIR]
IC50 [1]: 40 nM
EC50 [2]: 4 nM
EC50 [3]: 20 nM
